According to ChEMBL document CHEMBL1177643, “Synthesis, DNA-binding ability and anticancer activity of benzothiazole/benzoxazole-pyrrolo[2,1-c][1,4]benzodiazepine conjugates” (Bioorg Med Chem, 2010):
Several values for one entry are separate records, joined by “and”; a condition that tells them apart may be missing. Equal values may be shown once.

Experiments:
[1] = system: A-375; test: Induction of apoptosis in human A375 cells at 2 uM; format: functional, cell-based
In short: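 A375 melanoma cells (5 × 10⁵ per 60 mm dish) grown 24 h, then exposed to 2 μM compound (final) for 24 h; DMSO-treated cells as control. Cells harvested with trypsin–EDTA, fixed in ice-cold 70% ethanol, treated with RNase A, and stained with propidium iodide. DNA content of 20,000 events read by flow cytometry; sub-G1 (G0) area taken as apoptotic.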

[2] = system: A-375; test: Cell cycle arrest in human A375 cells assessed as accumulation at S phase at 0.5 uM after 24 hrs using propidium iodide staining by flow cytometry; format: functional
In short: (§1)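 A375 cells (5×10^5) grown 24 h, then exposed to compound 24 h (DMSO control). Trypsin–EDTA harvest, fixed in ice-cold 70% ethanol at 4 °C 30 min, RNase A 37 °C 30 min, propidium iodide staining. DNA content measured by flow cytometry on 20,000 events, gated as sub-G1/G0, G1, S and G2/M.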

[3] = system: A-375; test: Cell cycle arrest in human A375 cells assessed as accumulation at G2/M phase at 0.5 uM after 24 hrs using propidium iodide staining by flow cytometry; format: functional; in short: as §1
[4] = system: A-375; test: Cell cycle arrest in human A375 cells assessed as accumulation at G0/G1 phase at 0.5 uM after 24 hrs using propidium iodide staining by flow cytometry; format: functional; in short: as §1
[5] = system: A-375; test: Cell cycle arrest in human A375 cells assessed as accumulation at G0 phase at 1 uM after 24 hrs using propidium iodide staining by flow cytometry; format: functional; in short: as §1
[6] = system: A-375; test: Cell cycle arrest in human A375 cells assessed as accumulation at S phase at 1 uM after 24 hrs using propidium iodide staining by flow cytometry; format: functional; in short: as §1
[7] = system: A-375; test: Cell cycle arrest in human A375 cells assessed as accumulation at G0/G1 phase at 1 uM after 24 hrs using propidium iodide staining by flow cytometry; format: functional; in short: as §1
[8] = system: A-375; test: Cell cycle arrest in human A375 cells assessed as accumulation at sub-G0 phase at 0.5 uM after 24 hrs using propidium iodide staining by flow cytometry; format: functional; in short: as §1
[9] = system: A-375; test: Cell cycle arrest in human A375 cells assessed as accumulation at sub-G0 phase at 1 uM after 24 hrs using propidium iodide staining by flow cytometry; format: functional; in short: as §1
[10] = system: HT-29; test: Antitumor activity against human HT-29 cells xenografted in SCID mouse assessed as reduction tumor volume at 15 mg/kg, ip measured on day 1; format: functional; conditions: route intraperitoneal
In short: (§2)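 HT29 xenografts in scid mice; dosing ip on days 1, 5 and 9 (q4d), 5 or 10 mg/kg per dose (total 15 or 30 mg/kg); vehicle control group. Tumour volume, body weight and toxicity followed for 35 days. Relative tumour volume = volume on given day / volume on day 1; T/C = mean RTV treated / mean RTV control.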

[11] = system: HT-29; test: Antitumor activity against human HT-29 cells xenografted in SCID mouse assessed as reduction tumor volume at 15 mg/kg, ip measured on day 5; format: functional; conditions: route intraperitoneal; in short: as §2
[12] = system: HT-29; test: Antitumor activity against human HT-29 cells xenografted in SCID mouse assessed as reduction tumor volume at 30 mg/kg, ip measured on day 5; format: functional; conditions: route intraperitoneal; in short: as §2
[13] = system: HT-29; test: Antitumor activity against human HT-29 cells xenografted in SCID mouse assessed as reduction tumor volume at 30 mg/kg, ip measured on day 9; format: functional; conditions: route intraperitoneal; in short: as §2
[14] = system: HT-29; test: Antitumor activity against human HT-29 cells xenografted in SCID mouse assessed as reduction tumor volume at 15 mg/kg, ip measured on day 17; format: functional; conditions: route intraperitoneal; in short: as §2
[15] = system: HT-29; test: Antitumor activity against human HT-29 cells xenografted in SCID mouse assessed as reduction tumor volume at 15 mg/kg, ip measured on day 21; format: functional; conditions: route intraperitoneal; in short: as §2
[16] = system: HT-29; test: Antitumor activity against human HT-29 cells xenografted in SCID mouse assessed as reduction tumor volume at 30 mg/kg, ip measured on day 25; format: functional; conditions: route intraperitoneal; in short: as §2
[17] = system: HT-29; test: Antitumor activity against human HT-29 cells xenografted in SCID mouse assessed as reduction tumor volume at 30 mg/kg, ip measured on day 32; format: functional; conditions: route intraperitoneal; in short: as §2
[18] = system: HT-29; test: Antitumor activity against human HT-29 cells xenografted in SCID mouse assessed as reduction tumor volume at 15 mg/kg, ip measured on day 35; format: functional; conditions: route intraperitoneal; in short: as §2
[19] = system: HT-29; test: Antitumor activity against human HT-29 cells xenografted in SCID mouse assessed as reduction tumor volume at 30 mg/kg, ip measured on day 35; format: functional; conditions: route intraperitoneal; in short: as §2
[20] = Toxicity in SCID mouse; format: organism-based; conditions: in vivo
[21] = system: Mus musculus; test: Toxicity in SCID mouse assessed as weight loss at 15 mg/kg, ip; format: organism-based; parameters: dose 15 mg/kg, route intraperitoneal; conditions: in vivo
In short: (§3)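 HT29 xenograft-bearing scid mice dosed ip at 5 or 10 mg/kg on days 1, 5 and 9 (q4d), totalling 15 or 30 mg/kg. Vehicle-treated control group. Body weight, survival and signs of overt toxicity were recorded over the 35-day study.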

[22] = system: Mus musculus; test: Toxicity in SCID mouse assessed as weight loss at 30 mg/kg, ip; format: organism-based; parameters: dose 30 mg/kg, route intraperitoneal; conditions: in vivo; in short: as §3
[23] = system: Mus musculus; test: Toxicity in SCID mouse assessed as mortality at 15 mg/kg, ip; format: organism-based; parameters: dose 15 mg/kg, route intraperitoneal; conditions: in vivo; in short: as §3

COc1cc(-c2nc3ccccc3s2)ccc1OCCCCCOc1cc2c(cc1OC)C(=O)N1CCC[C@H]1C=N2
Activity [1]: Dose-dependent effect | Activity [2]: 64.95% | Activity [3]: 15.96% | Activity [4]: 67.08% | Activity [5]: 2.7% | Activity [6]: 15.42% | Activity [7]: 64.26% | Activity [8]: 2.13% | Activity [9]: 2.7% | T/C [10]: 1% | T/C [11]: 0.65% and 0.62% | T/C [12]: 0.85% | T/C [13]: 0.78% | T/C [14]: 0.65% and 0.28% | T/C [15]: 0.65% and 0.2% | T/C [16]: 0.67% | T/C [17]: 0.76% | T/C [18]: 0.82% and 0.14% | T/C [19]: 0.68% | MTD [20]: < 50 mg/kg | Activity [21]: Non-toxic | Activity [22]: Non-toxic | Activity [23]: Non-toxic
